{"source": "ChEMBL document CHEMBL4425157", "about": "“New antibacterial agents: Hybrid bioisoster derivatives as potential E. coli FabH inhibitors” (Bioorg Med Chem Lett, 2016)", "key": {"[1]": {"test": "Induction of nitrite formation at 100 uM measured after 1 hr in presence of L-cysteine by Griess assay", "assay_type": "functional", "how_it_was_run": "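Compound at 100 µM incubated with 5 mM L-cysteine in 50 mM phosphate buffer pH 7.4/methanol (1:1), 1 h at 37 °C; aliquots taken and nitrite quantified by Griess reaction.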"}, "[2]": {"test": "Growth inhibition of african green monkey Vero cells at highest concentration measured after 72 hrs by MTS assay relative to control", "assay_type": "cell-based", "settings": "chlorocebus sabaeus, read-out: GI", "how_it_was_run": "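Vero cells in MTS viability assay; the value is the percentage growth inhibition at the highest compound concentration tested.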"}, "Staphylococcus aureus": {"tested_on": "Staphylococcus aureus", "test": "Antibacterial activity against Staphylococcus aureus ATCC 29213 by broth microdilution method", "assay_type": "functional"}, "Candida albicans": {"tested_on": "Candida albicans", "test": "Antifungal activity against Candida albicans ATCC 10231 by broth dilution method", "assay_type": "functional"}, "Escherichia coli": {"tested_on": "Escherichia coli", "test": "Antibacterial activity against Escherichia coli ATCC 25922 by broth microdilution method", "assay_type": "functional", "how_it_was_run": "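MIC read by broth microdilution, run in duplicate.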"}, "Vero": {"tested_on": "Vero", "test": "Cytotoxicity against african green monkey Vero cells assessed as reduction in cell viability measured after 72 hrs by MTS assay", "assay_type": "cell-based", "settings": "Chlorocebus sabaeus", "how_it_was_run": "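Vero cells exposed to compounds, with viability read by MTS assay; IC50 derived from the viability data.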"}}, "note": "Active and inactive are the calls of the source. The rule behind the calls is not given here.", "data": [{"molecule": "COc1ccc(S(=O)(=O)N/N=C/c2no[n+]([O-])c2C)cc1", "values": [{"measurement": "Activity", "setting": "[1]", "result": "inactive"}, {"measurement": "inhibition at 72 h", "setting": "[2]", "result": 0, "unit": "%"}, {"measurement": "MIC", "setting": "Staphylococcus aureus", "result": "> 100", "unit": "µM"}, {"measurement": "MIC", "setting": "Candida albicans", "result": "> 100", "unit": "µM"}, {"measurement": "MIC", "setting": "Escherichia coli", "result": 77.8, "unit": "µM"}, {"measurement": "IC50", "setting": "Vero", "result": "> 100", "unit": "µM"}]}, {"molecule": "GENTAMICIN", "values": [{"measurement": "MIC", "setting": "Staphylococcus aureus", "result": 0.076, "unit": "µM"}, {"measurement": "MIC", "setting": "Escherichia coli", "result": "< 0.02", "unit": "µM"}]}, {"molecule": "C[C@@H]1[C@H](O)[C@@H](C)/C=C/C=C/C=C/C=C/C=C/C=C/C=C/[C@H](O[C@@H]2O[C@H](C)[C@@H](O)[C@H](N)[C@@H]2O)C[C@@H]2O[C@](O)(C[C@@H](O)C[C@@H](O)[C@H](O)CC[C@@H](O)C[C@@H](O)CC(=O)O[C@H]1C)C[C@H](O)[C@H]2C(=O)O", "note": "[AMPHOTERICIN B]", "values": [{"measurement": "MIC", "setting": "Candida albicans", "result": 0.027, "unit": "µM"}]}, {"molecule": "Cc1ccc(S(=O)(=O)N/N=C/c2no[n+]([O-])c2C)cc1", "values": [{"measurement": "Activity", "setting": "[1]", "result": "inactive"}, {"measurement": "inhibition at 72 h", "setting": "[2]", "result": 8.38, "unit": "%"}, {"measurement": "MIC", "setting": "Staphylococcus aureus", "result": "> 100", "unit": "µM"}, {"measurement": "MIC", "setting": "Candida albicans", "result": "> 100", "unit": "µM"}, {"measurement": "MIC", "setting": "Escherichia coli", "result": 0.36, "unit": "µM"}, {"measurement": "IC50", "setting": "Vero", "result": "> 100", "unit": "µM"}]}, {"molecule": "CC1(C)S[C@@H]2[C@H](NC(=O)[C@H](N)c3ccccc3)C(=O)N2[C@H]1C(=O)O", "note": "[AMPICILLIN]", "values": [{"measurement": "MIC", "setting": "Staphylococcus aureus", "result": 1.1, "unit": "µM"}, {"measurement": "MIC", "setting": "Escherichia coli", "result": 9.59, "unit": "µM"}]}, {"molecule": "Cc1c(/C=N/NS(=O)(=O)c2ccc(C(C)(C)C)cc2)no[n+]1[O-]", "values": [{"measurement": "Activity", "setting": "[1]", "result": "inactive"}, {"measurement": "inhibition at 72 h", "setting": "[2]", "result": 74.8, "unit": "%"}, {"measurement": "MIC", "setting": "Staphylococcus aureus", "result": "> 100", "unit": "µM"}, {"measurement": "MIC", "setting": "Candida albicans", "result": "> 100", "unit": "µM"}, {"measurement": "MIC", "setting": "Escherichia coli", "result": 287, "unit": "µM"}, {"measurement": "IC50", "setting": "Vero", "result": "> 100", "unit": "µM"}]}, {"molecule": "Cc1c(/C=N/NS(=O)(=O)c2ccc([N+](=O)[O-])cc2)no[n+]1[O-]", "values": [{"measurement": "Activity", "setting": "[1]", "result": "inactive"}, {"measurement": "inhibition at 72 h", "setting": "[2]", "result": 0, "unit": "%"}, {"measurement": "MIC", "setting": "Staphylococcus aureus", "result": "> 100", "unit": "µM"}, {"measurement": "MIC", "setting": "Candida albicans", "result": "> 100", "unit": "µM"}, {"measurement": "MIC", "setting": "Escherichia coli", "result": "> 300", "unit": "µM"}, {"measurement": "IC50", "setting": "Vero", "result": "> 100", "unit": "µM"}]}, {"molecule": "CO[C@H]1/C=C/O[C@@]2(C)Oc3c(C)c(O)c4c(O)c(c(/C=N/N5CCN(C)CC5)c(O)c4c3C2=O)NC(=O)/C(C)=C\\C=C\\[C@H](C)[C@H](O)[C@@H](C)[C@@H](O)[C@@H](C)[C@H](OC(C)=O)[C@@H]1C", "note": "[RIFAMPIN]", "values": [{"measurement": "inhibition at 72 h", "setting": "[2]", "result": 44.8, "unit": "%"}, {"measurement": "IC50", "setting": "Vero", "result": "> 100", "unit": "µM"}]}, {"molecule": "Cc1c(/C=N/NS(=O)(=O)c2ccccc2)no[n+]1[O-]", "values": [{"measurement": "Activity", "setting": "[1]", "result": "inactive"}, {"measurement": "inhibition at 72 h", "setting": "[2]", "result": 63.4, "unit": "%"}, {"measurement": "MIC", "setting": "Staphylococcus aureus", "result": "> 100", "unit": "µM"}, {"measurement": "MIC", "setting": "Candida albicans", "result": "> 100", "unit": "µM"}, {"measurement": "MIC", "setting": "Escherichia coli", "result": 10.7, "unit": "µM"}, {"measurement": "IC50", "setting": "Vero", "result": "> 100", "unit": "µM"}]}]}
